NR3A LBD binder = modulators (binders) of human NR3A ligand-binding domain. NR3A LBD differential scanning fluorimetry, Tm shift; 0% = protein alone, 100% = glycine-bound protein. 2.5% of 340,000 active. Tm shift relative to glycine control, % at 25 µM;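 active means melting temperature shift of at least 10% of the positive control shift, at one fixed dose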
PREPL inhibitor = inhibitors of human prolyl oligopeptidase-like enzyme PREPL. AID 2751. inhibition, % at 5.96 µM. Q4J6C6. recombinant PREPL, fluorescence polarization activity-based probe. 0.68% of 320,000 active; in the data active means inhibition above about 43%
Target sequence (Q4J6C6 whole entry, looked up): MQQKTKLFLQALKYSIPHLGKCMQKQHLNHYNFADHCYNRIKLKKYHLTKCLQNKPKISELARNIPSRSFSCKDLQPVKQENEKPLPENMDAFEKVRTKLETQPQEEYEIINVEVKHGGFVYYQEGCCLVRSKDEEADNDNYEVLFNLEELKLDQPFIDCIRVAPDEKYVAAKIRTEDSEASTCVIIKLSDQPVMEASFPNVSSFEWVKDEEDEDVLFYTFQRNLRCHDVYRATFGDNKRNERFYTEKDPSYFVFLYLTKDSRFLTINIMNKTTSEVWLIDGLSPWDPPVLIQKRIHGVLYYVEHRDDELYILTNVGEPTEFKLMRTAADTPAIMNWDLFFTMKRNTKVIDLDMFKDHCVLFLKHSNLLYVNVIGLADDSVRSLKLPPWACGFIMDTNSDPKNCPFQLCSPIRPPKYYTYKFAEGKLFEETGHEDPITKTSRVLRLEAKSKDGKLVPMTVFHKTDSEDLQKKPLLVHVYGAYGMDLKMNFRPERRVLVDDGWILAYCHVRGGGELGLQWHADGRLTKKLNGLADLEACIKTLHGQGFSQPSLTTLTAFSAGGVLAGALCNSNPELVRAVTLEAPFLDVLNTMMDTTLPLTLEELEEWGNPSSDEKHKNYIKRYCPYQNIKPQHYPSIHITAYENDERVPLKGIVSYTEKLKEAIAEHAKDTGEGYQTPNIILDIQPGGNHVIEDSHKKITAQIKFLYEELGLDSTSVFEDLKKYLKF
T cruzi inh = T. cruzi replication inhibition; T. cruzi beta-gal in NIH3T3, luminescence, 90 h; inhibition, % (test concentration not listed); 1.4% of 300,000 active; AID 1885;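 active means mean inhibition across valid replicates above about 55%, limit read from the data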;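 further: signal also drops with host cell toxicity which is not excluded here; higher percent means less beta-gal luminescence so fewer parasites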
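Assay system: NIH/3T3 host cells with β-galactosidase reporter T. cruzi; input: 5,000 host fibroblasts per well; compound: single 50 nL compound addition per well in DMSO; timing: ≥90 h infection period, 3 h prior cell attachment; measured by: GalScreen β-gal luminescence, detergent lysis, 60 min; evaluation: percent inhibition of parasite-derived β-gal signal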
CHOP inh = CHOP inhibition in unfolded protein response. CHO-K1 CHOP-promoter luciferase, tunicamycin-induced, 15-18 h. inhibition, % at 10 µM. 3.8% of 220,000 active. AID 2732;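 active means compounds that reduced the stress-induced luciferase reporter signal by more than about 70% of percent inhibition, limit read from the data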
Beta cell apopt = beta cell apoptosis inhibition | INS-1E cytokine-induced death, ATP luminescence, 48 h; percent of positive-control rescue, neutral wells zero | protection from apoptosis, % (concentration not given with the values) | 0.8% of 300,000 active;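 active means Every replicate reaches about 75%, or at least half do and their mean reaches it too, limit read from the data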;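 further: higher means more ATP so stronger rescue from cytokine killing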
CSC inhib = cancer stem cell inhibition | inhibition, % at 7.5 µM | AID 2717 | cancer stem cell-like cells viability, luminescence | 1.1% of 300,000 active; in the data active means inhibition above about 75%; tested in HMLE shEcad cells
Of the large screens only hits and unclear results are named; the others gave an inactive call. Most compounds without a hit are left out; they make up all but 6.7% or so of the library.

O=C(Cn1c2ccccc2c(=O)c2ccccc21)Nc1cccc(F)c1	CHOP inh 76.7
CC(NS(=O)(=O)c1ccc(CCC(=O)N2CCN(C)CC2)cc1)c1ccccc1 (centres undefined)	T cruzi inh 72.0 (no result: Beta cell apopt)
COc1ccc(-c2c(C#N)c(N)nc3c2CCC3)cc1	none (no result: CSC inhib)
CCn1c(O)c(C=Nc2ccccc2)sc1=S	none
O=C(O)c1ccc2c(c1)c1c3n2CCNC3CCC1 (centres undefined)	none (no result: CHOP inh)
COC(=O)Oc1nsnc1N1CCOCC1	none
Cc1nc2ccc(NS(=O)(=O)c3ccc(F)c(F)c3)cc2s1	none (no result: T cruzi inh, CHOP inh)
O=[N+]([O-])c1ccc2nc(NS(=O)(=O)c3ccccc3[N+](=O)[O-])sc2c1	NR3A LBD binder 14 (no result: CHOP inh)
COc1ccc(OC)c(NC(=O)c2ccc(NS(=O)(=O)c3c(C)noc3C)cc2)c1	none
O=S(=O)(c1cccc2cccnc12)N1CCN(Cc2ccccc2)CC1	none
COc1ccc(-n2nc3ccc(N)cc3n2)cc1Cl	none (no result: CHOP inh)
Cn1cnnc1SCC(=O)Nc1ccc(Cl)c(S(=O)(=O)N2CCOCC2)c1	none
COc1cc(C(=O)OCC(=O)NCCN2C(=O)CSC2=O)ccc1OCc1c(C)noc1C	none
COc1ccc(C(=O)/C=C/c2ccc(O)cc2)c(O)c1CC=C(C)C	NR3A LBD binder 15, CHOP inh 79
O=C(c1cccc(C(F)(F)F)c1)C1CCCN(C(=O)C2CCOCC2)C1 (centres undefined)	none (no result: CHOP inh)
Cc1noc(C)c1S(=O)(=O)N(C)C[C@H]1Oc2c(cccc2N(C)C)C(=O)N([C@H](C)CO)C[C@@H]1C	none (no result: T cruzi inh, CHOP inh, CSC inhib)
CCN1CCc2c(C#N)c(NCc3ccccc3)nc(N(CC)CC)c2C1	T cruzi inh 82
CC(NC(=O)Cc1ccc(NS(=O)(=O)c2cccc(C(F)(F)F)c2)cc1)c1ccccn1 (centres undefined)	none (no result: CHOP inh)
S=C(NCc1ccccc1)N1CCN(C(=S)NCc2ccccc2)CC1	none (no result: T cruzi inh, CHOP inh)
COc1ccc(Cn2ccnc2)cc1Br	none
COC(=O)c1ccc(CN(c2ccccn2)S(=O)(=O)c2ccccc2)cc1	none
CCOc1cc(/C=N/NS(=O)(=O)c2ccccc2)ccc1OS(=O)(=O)c1ccc(C)cc1	NR3A LBD binder 20.0, CHOP inh 86.7 (no result: T cruzi inh)
CCOc1ccc(Oc2c(/C=N/NC(=O)COc3ccccc3OC)c(C)nn2-c2ccccc2)cc1	CHOP inh 85.1
Cc1cc(NC(=O)c2cccnc2)ccc1NC(=O)c1cc2ccccc2o1	none (no result: CHOP inh)
O=C(CSc1nnc(COc2ccccc2Cl)o1)NC(=O)NCc1ccco1	none
CCCOc1ccc(/C=N/Nc2ccc(C(=O)O)cc2)c(OCCC)c1	NR3A LBD binder 21 (no result: PREPL inhibitor, Beta cell apopt, CSC inhib)
O=C(COC(=O)C12CC3CC(CC(C3)C1)C2)Nc1nc2c(F)c(F)c(F)cc2s1	NR3A LBD binder 29, CHOP inh 95 (no result: Beta cell apopt, CSC inhib)
O=C(C=C=Nc1ccccc1)C(=O)N=C=Cc1ccccc1	CHOP inh 95.7, CSC inhib inconclusive
CC1(C)SC(=S)N(/N=C/c2ccc(O)cc2)C1N(O)C(=O)Nc1ccc([N+](=O)[O-])cc1 (centres undefined)	none
Cc1ccc(-n2c(-c3ccccc3)c[n+]3c2CCc2ccccc2-3)c(C)c1	Beta cell apopt 129.6 (no result: T cruzi inh)
O=C(/C=C/c1ccco1)Oc1cc(Br)cc(/C=N/NC(=O)c2ccccc2O)c1	NR3A LBD binder 11
O=C(Nc1ccc2ncccc2c1)Nc1ccc2ncccc2c1	NR3A LBD binder 33
NC(=S)N/N=C/c1c(O)ccc2ccccc12	none (no result: CSC inhib)
CCNc1nc(NCC)n2c(SC(C(=O)Nc3cc(Cl)cc(Cl)c3)c3ccccc3)nnc2n1 (centres undefined)	NR3A LBD binder 11, CHOP inh 90, CSC inhib inconclusive
COc1cc(NC(=O)CN2C(=O)CSc3ccc(S(=O)(=O)N4CCCC4)cc32)cc(OC)c1	none (no result: CHOP inh)
O=C(/C=C/c1cccs1)Nc1nccs1	none
O=C(O)c1cc(N/N=C/c2ccc(N3CCOCC3)cc2)ccc1Cl	none
O=C(N/N=C/c1ccc(O)cc1)Nc1cccc2nsnc12	NR3A LBD binder 16.7, T cruzi inh 62.1
CCOc1ccc(NC(=O)CN2CCC(n3cnc4cc(F)ccc43)CC2)cc1	none (no result: Beta cell apopt)
CC(C)c1cc(C(=O)NCCc2ccccc2)no1	none
COc1cc(C(=O)Nc2ccc(N3CCCS3(=O)=O)cc2)c([N+](=O)[O-])cc1OC	none (no result: CHOP inh)
Cc1cc(=O)oc2c3c(cc(OCC(=O)NCC4CCC(C(=O)O)CC4)c12)OC(C)(C)CC3 (centres undefined)	none (no result: CHOP inh)
CC(C)CC(NC(=O)C(COCc1ccccc1)NC(=O)OC(C)(C)C)C(=O)NN (centres undefined)	none
O=[N+]([O-])c1ccc(O)c(-c2cc(C(F)(F)F)nc(-c3ccccc3)n2)c1	Beta cell apopt 119, CSC inhib 88 (no result: CHOP inh)
N#CC1=C(N)Oc2c(ccc3ccccc23)C1c1ccsc1 (centres undefined)	T cruzi inh 75.4 (no result: CSC inhib)
C[C@H](CO)N1C[C@H](C)[C@@H](CN(C)C(=O)NC2CCCCC2)Oc2ccc(NS(=O)(=O)c3ccc(F)cc3)cc2C1=O	none (no result: T cruzi inh, CHOP inh)
Cn1c(COc2ccccc2O)[n+](C)c2ccccc21	none (no result: CHOP inh)
O=C(Nc1ccc(Cl)cc1)Nc1ccc(-c2cnco2)cc1	NR3A LBD binder 37.2 (no result: CHOP inh)
CCNC(=S)N(Cc1ccc2c(c1)OCO2)C1CC(=O)N(c2ccc(F)cc2)C1=O (centres undefined)	CHOP inh 73
C(=N\N(c1ccccc1)c1ccccc1)/c1ccc2c(c1)OCO2	none
Cn1cccc1Cc1nnc(SCC(=O)NCc2ccccc2)n1-c1ccc(F)cc1	none
COc1ccc(Nc2nc(-c3ccccc3F)nc3ccccc23)cc1OC	none (no result: CHOP inh)
O=[N+]([O-])c1cc(S(=O)(=O)Nc2ccccc2)ccc1N1CCN(c2ccccc2)CC1	NR3A LBD binder 20.1
Cc1ccc(C)c2sc(NC(=O)C3CC3)nc12	none (no result: CHOP inh)
Cc1nc(NCCC(C)C)c2nnn(Cc3ccccc3)c2n1	none (no result: CHOP inh)
Cc1ccc2c(c1)C1CN(C)CCC1N2C(=S)NC(=O)c1ccc(Br)cc1 (centres undefined)	T cruzi inh 64.5
CN(C)C(=S)NC(=S)Nc1ccc2ccccc2c1	NR3A LBD binder 20.9 (no result: PREPL inhibitor, T cruzi inh, CHOP inh, Beta cell apopt, CSC inhib)
CCC1CCCCN1C(=O)c1cc(COc2ccc(-n3cncn3)cc2)on1 (centres undefined)	Beta cell apopt 104 (no result: CHOP inh)
COC(=O)c1ccccc1NCc1cc(=O)oc2cc(O)c(O)cc12	CSC inhib 92 (no result: CHOP inh)
CC(=O)/C=C\c1cn(-c2ncc(C(F)(F)F)cc2Cl)c2ccccc12	NR3A LBD binder 14 (no result: CSC inhib)
O=C(c1cc(-c2ccncc2)nc2ccccc12)N1CCN(c2ccccn2)CC1	T cruzi inh 60.1
COc1ccc(C)cc1NC(=O)CSc1nnc(COc2ccc(Cl)cc2)n1Cc1ccco1	CSC inhib 78.7
Cc1ccc(NS(=O)(=O)c2ccc(C(=O)NNC(=O)c3ccccc3O)cc2)cc1	NR3A LBD binder 10.0 (no result: CHOP inh)
CCC(C)(C)NC(=O)C(OC(=O)c1cc2sccc2n1C)c1ccc(OC)cc1 (centres undefined)	CHOP inh 79.3
CC(=O)c1cccc(NC(=S)NNC(=O)c2ccc(C)c([N+](=O)[O-])c2)c1	none
Cc1cc(C)c(OCCN(C)Cc2ccccc2)c(Br)c1	T cruzi inh 57.3 (no result: CSC inhib)

Screening results deposited in PubChem BioAssay by several laboratories.
